From PubChem
The list is not random: actives were taken first. Their share in the collection is about 0.79%.
mIAP block = mouse IAP inhibition; purified mouse IAP, CDP-Star luminescence, 30 min; inhibition, % at 10 µM; 330,000 compounds, 0.2% hits; AID 2806;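 active = inhibition of at least 40% at 10 µM in the primary screen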;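 also: plate controls were DMSO with enzyme for no effect and no enzyme wells for full effect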
hIAP act = human IAP activation; purified human IAP, CDP-Star luminescence, 30 min; stronger effect = higher value; 1 = vehicle-only enzyme, 0 = enzyme-free background; P09923; AID 2524; 330,000 compounds, 0.16% hits; activation factor at 10 µM;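 active = activation factor of the enzyme at least 2-fold when tested at 20 µM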
Target sequence (P09923 whole entry, looked up): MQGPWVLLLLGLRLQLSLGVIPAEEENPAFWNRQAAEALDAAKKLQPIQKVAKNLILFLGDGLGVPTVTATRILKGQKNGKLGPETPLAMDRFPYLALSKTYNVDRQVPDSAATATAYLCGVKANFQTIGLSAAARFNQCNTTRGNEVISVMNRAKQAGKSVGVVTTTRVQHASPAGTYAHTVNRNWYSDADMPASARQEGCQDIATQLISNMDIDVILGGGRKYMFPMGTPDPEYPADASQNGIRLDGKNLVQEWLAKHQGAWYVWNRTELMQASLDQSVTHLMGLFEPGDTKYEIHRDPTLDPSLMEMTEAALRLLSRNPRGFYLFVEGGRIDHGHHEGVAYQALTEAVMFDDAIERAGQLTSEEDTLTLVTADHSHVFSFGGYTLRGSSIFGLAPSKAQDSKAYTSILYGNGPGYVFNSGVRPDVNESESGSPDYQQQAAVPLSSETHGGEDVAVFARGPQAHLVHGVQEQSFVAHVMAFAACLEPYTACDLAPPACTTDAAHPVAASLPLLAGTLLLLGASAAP
hIAP block = human IAP inhibition; P09923; purified IAP, CDP-Star luminescence, 30 min; inhibition, % at 10 µM; 330,000 compounds, 0.12% hits; AID 2544;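 active = inhibition reaching a set limit with compound at 10 µM in the primary screen, cut at about 35% in these data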;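 also: plate controls were DMSO wells with enzyme for no effect and no-enzyme buffer wells for full effect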
mIAP act = mouse IAP activation; muIAP, CDP-Star luminescence, 30 min; stronger effect = higher value; 1 = vehicle-only enzyme signal, 0 = enzyme-free wells; activation factor at 10 µM; 330,000 compounds, 0.24% hits;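 active = activation factor of at least 2 at 20 µM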
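System: Mouse IAP enzyme | Also added: CDP-Star substrate | Dosing: Compounds dispensed in DMSO | Schedule: 30 min enzyme-substrate-compound incubation at room temperature | Technique: Chemiluminescence readout | Control set: DMSO-only wells and no-enzyme negative control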
bIAP act = increases bovine intestinal alkaline phosphatase activity; purified bovine IAP, CDP-star luminescence, 30 min; stronger effect = higher value; fold of DMSO-control signal, blank-subtracted; activation factor at 20 µM; 200,000 compounds, 0.17% hits; AID 1016;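 active = activation factor of 2 or more at 20 µM, a signal rise over negative controls twice the positive control's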
bIAP inhibitor = blocks bovine intestinal alkaline phosphatase activity; AID 1019; purified bovine IAP, CDP-star luminescence, 30 min; 190,000 tested, under 10 active; inhibition, % at 20 µM;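 active = over 50% inhibition of intestinal alkaline phosphatase at 20 µM in the single-dose screen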
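System: Purified bovine intestinal alkaline phosphatase (IAP) enzyme | Input: IAP diluted 1/65,000,000 in the well | Also added: CDP-star chemiluminescent phosphatase substrate, 30 µM final | Dosing: 20 µM single dose | Times: Enzyme reaction for 30 min at room temperature | Detection: Luminescence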
mIAP inh conf = mouse IAP inhibition confirmation; purified mouse IAP, CDP-Star luminescence, 30 min; inhibition, % at 10 µM; shares compounds with mIAP block; 11,000 compounds, 4.7% hits; AID 434971;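 active = inhibition of at least 40% at 10 µM in either of the two replicates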;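 also: plate controls were DMSO wells with enzyme for no effect and buffer wells lacking enzyme for full effect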
An asterisk follows results filed as active; i = inactive; · = not tested or not shown.

SMILES	mIAP block	hIAP act	hIAP block	mIAP act	bIAP act	bIAP inhibitor	mIAP inh conf
COc1ccc(CNC(=O)CCn2c(C)csc2=O)cc1	3.2	0.833	16.7	0.968	·	·	·
C#CCOCCOCCOCCNc1nc(N2CCN(C(=O)CCCCCCCCCCNC(=O)[C@@H](CCSC)n3cc(CCO)nn3)CC2)nc(N2CCN(C(=O)CCCCCCCCCCNC(=O)[C@H]([C@@H](C)CC)n3cc(CCCCN=C(N)N)nn3)CC2)n1	i	1.53	-52.8	21.8*	·	·	i
Nc1ncnc2oc(-c3ccco3)c(-c3ccco3)c12	71.4*	0.856	14.4	0.286	0.9	8.1	74.6*
CCOC(=O)c1cnc(-n2nc(C)cc2C)nc1NNc1nc(-c2ccccc2)cc(-c2ccccc2)n1	10.9	0.94	6.0	0.891	0.9	11.9	·
COc1ccc(-c2cc(=O)c3c(O)cc(O)cc3o2)cc1	3.0	0.88	12.0	0.97	·	·	·
Cc1noc(C)c1C(=O)Nc1ccc(S(=O)(=O)N2CCCCC2)cc1	1.1	1.29	-28.8	0.989	·	·	·
O=C(CCN1C(=O)/C(=C/c2ccco2)SC1=S)Nc1ccc(C(=O)O)c(O)c1	61.5*	1.04	-4.3	0.385	·	·	78.3*
COc1cc2c(ccc3cc(OC)c(OC)c(O)c32)cc1O	50.5*	0.942	5.8	0.495	·	·	58.2*
NC1=NN=C(N2N=C(c3ccccc3)CC2(O)C(F)(F)F)n2ncnc2C1 (stereo unspecified)	27.8	1.1	-9.7	0.722	1.4	-41.3	·
O=C(O)CCCCCNS(=O)(=O)c1ccc2c3c(cccc13)C(=O)N2	7.7	0.879	12.1	0.923	·	·	·
COc1ccccc1/C=c1\sc2nc(-c3ccco3)nn2c1=O	42.4*	0.779	22.1	0.576	0.9	5.0	70.4*
CCCC(C(=O)NC1CCCC1)N(Cc1ccc(OC)cc1)C(=O)c1snc(C(N)=O)c1N (stereo unspecified)	3.9	0.919	8.1	0.961	·	·	·
O=C(CN1C(=O)/C(=C/c2ccco2)SC1=S)Nc1ccc(C(=O)O)c(O)c1	67.4*	0.839	16.1	0.326	·	·	86.5*
O=C(NNC(=O)c1nn(-c2ccc(F)cc2)ccc1=O)c1ccc(Cl)cc1	20.0	0.871	12.9	0.8	·	·	·
CCCCN1C(=O)/C(=C/C=C2\N(C)c3ccccc3C2(C)C)SC1=S	51.4*	0.767	23.3	0.486	0.5	·	43.4*
CC(C(=O)Nc1ncn[nH]1)N1C(=O)c2ccccc2C1=O (stereo unspecified)	-2.7	1.26	-25.8	1.03	1.1	-12.5	·
Cc1cc(/C=C2\SC(=S)NC2=O)c(C)n1C	59.4*	0.934	6.6	0.406	0.8	20.3	62.2*
CCOc1cc(/C=C2/C(=O)NN(c3cccc(Cl)c3)C2=O)ccc1O	16.5	0.671	32.9	0.835	·	·	·
CCCNC(=O)C(Cc1cccc(C#N)c1)NC(=O)c1ccc(C#N)cc1 (stereo unspecified)	8.5	0.974	2.6	0.915	·	·	·
O=C(c1cc(NC(=O)C23CC4CC(CC(C4)C2)C3)cc(NC(=O)C23CC4CC(CC(C4)C2)C3)c1)N1CCCCC1	-106.2	0.935	6.5	2.06*	0.9	13.3	-106.3
COc1ccc(NC(=O)Nc2ccc(F)c(Cl)c2)cc1	-88.9	0.91	8.9	1.89	1	2.6	·
Cc1cc(O)c2c(c1O)C(=O)[C@]13C(=C2O)C(=O)[C@@H]2[C@@H](O)[C@H]1[C@@H]1[C@H](O)[C@H]3C(=O)C3=C(O)c4c(O)cc(C)c(O)c4C(=O)[C@]312	46.8*	0.953	4.7	0.532	·	·	41.1*
O=C(CSc1nc2ccccc2o1)N/N=C/c1ccc(O)c(O)c1	66.9*	0.74	26.0	0.331	·	·	74.4*
CCOCCCN(C(=O)c1snc(C(N)=O)c1N)C(C(=O)NC1CCCC1)c1ccc(O)cc1 (stereo unspecified)	-0.2	1.04	-3.8	1	·	·	·
COc1ccc(-c2nc(-c3ccccn3)no2)cc1	5.7	1.07	-7.5	0.943	0.9	10.9	·
SMILES	mIAP block	hIAP act	hIAP block	mIAP act	bIAP act	bIAP inhibitor	mIAP inh conf
C#CCOCCOCCOCCNc1nc(N2CCN(C(=O)CCCCCCCCCCNC(=O)[C@H](CCCCN)n3cc(C)nn3)CC2)nc(N2CCN(C(=O)CCCCCCCCCCNC(=O)[C@@H]([C@H](C)CC)n3cc(CCCCCN)nn3)CC2)n1	-195.5	1.08	-7.9	2.96*	·	·	-262.9
CNC[C@@H]1Oc2c(NC(=O)Nc3ccccc3)cccc2C(=O)N([C@@H](C)CO)C[C@H]1C	-0.2	1.09	-9.3	1	·	·	·
Nc1ccc(-c2nnn(CC(=O)N3CCCCC3)n2)cc1	0.8	1.12	-12.3	0.992	·	·	·
C[C@H](CO)N1C[C@H](C)[C@@H](CN(C)C(=O)NC2CCCCC2)Oc2ccc(NC(=O)Nc3ccccc3)cc2C1=O	-158.8	0.895	10.5	2.59*	·	·	-99.6
O=C(COC(=O)CNC(=O)c1ccc(Cl)cc1)Nc1cccc(S(=O)(=O)N2CCCC2)c1	-10.6	0.899	10.1	1.11	·	·	·
O=C(O)C1Nc2c(O)cccc2C2C=CCC12 (stereo unspecified)	74.5*	1.69	-69.0	0.255	0.8	24.2	86.3*
O=C(Nc1cccc(C(=O)O)c1)/C(=C\c1ccccc1)NC(=O)c1ccccc1	0.8	1.04	-4.5	0.992	1	3.7	·
CC(=O)c1sc(C(=O)O)c(-c2ccco2)c1-c1ccco1	54.9*	0.965	3.5	0.451	·	·	63.6*
OCCC1CN(C/C=C/c2ccco2)CCN1Cc1ccccc1 (stereo unspecified)	10.8	1.16	-16.1	0.892	·	·	·
O=C(N/N=C/c1ccc(O)c(O)c1)N/N=C/c1ccc(O)c(O)c1	48.6*	0.798	20.2	0.514	·	·	71.6*
O=[N+]([O-])c1c(NCc2ccco2)ccc2nonc12	41.3*	0.856	14.4	0.587	·	·	51.1*
C=CCn1c(SCC(=O)c2ccc(O)c(O)c2)nnc1-c1cccc(OC)c1	40.8*	0.91	9.0	0.592	·	·	45.5*
FC(F)Sc1ccc(NC(=S)NC2CCC(NC(=S)Nc3ccc(SC(F)F)cc3)CC2)cc1 (stereo unspecified)	-145.1	1.06	-6.5	2.45*	0.6	36.0	-135.1
CN1CCN(c2oc(-c3ccccc3)nc2S(=O)(=O)c2ccc(Br)cc2)CC1	-15.2	0.879	12.1	1.15	·	·	·
COc1ccc(/C=N/NC(=O)C(=O)Nc2ccccn2)cc1OC	2.1	1.2	-19.9	0.979	1.3	-29.1	·
c1coc(-c2nc(-c3ccco3)c(-c3ccco3)nc2-c2ccco2)c1	71.2*	0.991	0.9	0.288	0.9	5.9	84.2*
CN1C(=O)CSc2ccc(NC(=O)NCc3ccccc3)cc21	-34.0	1.1	-10.5	1.34	1	3.0	·
Cc1cc(O)c(C=O)c2c1C(=O)Oc1c(CO)c(O)c3c(c1O2)C(O)OC3=O (stereo unspecified)	86.6*	0.857	14.3	0.134	0.9	14.8	62.5*
C1=CCN(Cc2ccccc2)C1	1.7	0.997	0.3	0.983	·	·	·
C#CCOCCOCCOCCNc1nc(N2CCN(C(=O)CCCCCCCCCCNC(=O)[C@H]([C@@H](C)CC)n3cc(CCCCCN)nn3)CC2)nc(N2CCN(C(=O)CCCCCCCCCCNC(=O)[C@@H]([C@H](C)O)n3cc(C)nn3)CC2)n1	-113.2	1.02	-2.4	2.13*	·	·	-310.1
